ChEMBL document CHEMBL1157958, “Phenolic compounds from the roots of Lindera fruticosa” (J Nat Prod, 2006)

What was measured:
[1] = molecular target: T1, Sterol O-acyltransferase 1 (Homo sapiens) (UniProt P35610); assay: Inhibition of human ACAT1 at 0.4 mM
T1 sequence (whole entry): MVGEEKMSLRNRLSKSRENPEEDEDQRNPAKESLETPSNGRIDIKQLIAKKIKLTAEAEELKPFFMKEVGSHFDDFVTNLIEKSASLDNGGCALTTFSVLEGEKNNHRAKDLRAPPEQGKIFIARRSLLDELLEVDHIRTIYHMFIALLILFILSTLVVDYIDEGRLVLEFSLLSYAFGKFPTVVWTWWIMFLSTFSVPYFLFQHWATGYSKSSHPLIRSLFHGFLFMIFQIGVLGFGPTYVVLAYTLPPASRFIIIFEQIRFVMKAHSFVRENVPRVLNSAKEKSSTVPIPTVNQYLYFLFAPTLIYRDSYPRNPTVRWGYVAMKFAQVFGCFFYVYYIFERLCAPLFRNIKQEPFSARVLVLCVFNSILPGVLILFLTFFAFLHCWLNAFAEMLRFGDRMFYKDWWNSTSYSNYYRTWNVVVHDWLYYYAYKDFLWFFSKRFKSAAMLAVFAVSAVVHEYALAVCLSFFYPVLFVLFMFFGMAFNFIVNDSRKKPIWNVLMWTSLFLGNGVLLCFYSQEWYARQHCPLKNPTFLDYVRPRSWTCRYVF
How it was run: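 Human ACAT-1 inhibition, run by the Brecher and Chan method with slight modifications. Test concentration 0.4 mM; read-out is percent inhibition; data are mean ± standard deviation of three replicates.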

[2] = Antioxidant activity assessed as inhibition of LDL oxidation; type: functional
How it was run: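 LDL oxidation inhibition, run by a literature method with slight modifications. IC50 in µM; data are mean ± standard deviation of three replicates.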

inhibition [1] [%] | IC50 [2] [µM] | Compound
31 | 386 | O=c1c2cc(O)ccc2oc2cccc(O)c12
46 | 478 | COc1cccc(O)c1C(=O)OCc1ccccc1
54 | 524 | COc1c(C(=O)c2ccccc2)ccc2c1OCO2
 | 4.3 | CC(C)(Sc1cc(C(C)(C)C)c(O)c(C(C)(C)C)c1)Sc1cc(C(C)(C)C)c(O)c(C(C)(C)C)c1 [PROBUCOL]
7 | 25.5 | COc1c(O)ccc2oc3c(O)cc(O)cc3c(=O)c12
31 | 192 | COc1c([C@@H](O)c2ccccc2)ccc2c1OCO2
30 | 15.5 | COc1cc(O)cc(-c2ccccc2)c1
43 | 48.1 | COc1cc(OC)cc(-c2ccccc2)c1
